{
  "source": "ChEMBL document CHEMBL5260840",
  "about": "(J Med Chem, 2019)",
  "key": {"[1]": {"assay": "Stability in human liver microsomes at 0.5 uM measured upto 30 mins in the presence of NADPH", "type": "ADME, Microsome", "settings": "0.5 h"}, "[2]": {"biological_target": "T1, von Hippel-Lindau disease tumor suppressor/Bromodomain-containing protein 9 (Homo sapiens) (UniProt Q9H8M2+P40337)", "T1 sequence (P40337 whole entry, looked up)": "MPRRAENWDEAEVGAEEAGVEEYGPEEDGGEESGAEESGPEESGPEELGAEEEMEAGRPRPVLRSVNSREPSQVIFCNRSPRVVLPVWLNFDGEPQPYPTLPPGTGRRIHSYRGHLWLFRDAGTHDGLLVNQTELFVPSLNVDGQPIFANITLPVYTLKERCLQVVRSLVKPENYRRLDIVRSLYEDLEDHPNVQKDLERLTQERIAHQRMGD", "T1 sequence (Q9H8M2 whole entry, looked up)": "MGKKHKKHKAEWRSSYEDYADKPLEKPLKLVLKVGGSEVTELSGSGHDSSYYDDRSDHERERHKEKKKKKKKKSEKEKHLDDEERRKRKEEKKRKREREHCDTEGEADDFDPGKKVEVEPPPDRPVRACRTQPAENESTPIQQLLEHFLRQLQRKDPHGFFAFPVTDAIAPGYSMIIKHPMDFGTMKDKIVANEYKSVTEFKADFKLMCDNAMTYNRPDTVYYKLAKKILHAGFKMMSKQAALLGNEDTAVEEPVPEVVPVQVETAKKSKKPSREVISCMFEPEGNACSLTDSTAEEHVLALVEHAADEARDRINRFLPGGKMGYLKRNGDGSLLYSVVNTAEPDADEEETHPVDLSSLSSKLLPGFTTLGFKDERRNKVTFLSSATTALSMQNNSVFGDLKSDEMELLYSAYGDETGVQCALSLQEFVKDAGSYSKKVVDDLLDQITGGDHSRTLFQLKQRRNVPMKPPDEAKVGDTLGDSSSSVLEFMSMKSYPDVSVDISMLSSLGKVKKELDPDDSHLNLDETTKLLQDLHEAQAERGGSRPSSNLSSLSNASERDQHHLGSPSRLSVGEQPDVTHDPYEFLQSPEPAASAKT", "assay": "PROTAC activity at VHL/BRD9 in human Ri-1 cells assessed as remaining BRD9 protein level at 100 nM incubated for 30 mins by Western blot analysis relative to control", "type": "cell-based", "procedure,_shortened": "(§1)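 Ri-1 cells exposed to compound for the stated time before harvest; BRD9, BRD7 and β-actin measured by Western blot, band intensities quantified and set against DMSO-treated control.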"}, "[3]": {"biological_target": "T2, von Hippel-Lindau disease tumor suppressor/Bromodomain-containing protein 7 (Homo sapiens) (UniProt Q9NPI1+P40337)", "T2 sequence (P40337 whole entry, looked up)": "as the sequence (P40337 whole entry, looked up) above", "T2 sequence (Q9NPI1 whole entry, looked up)": "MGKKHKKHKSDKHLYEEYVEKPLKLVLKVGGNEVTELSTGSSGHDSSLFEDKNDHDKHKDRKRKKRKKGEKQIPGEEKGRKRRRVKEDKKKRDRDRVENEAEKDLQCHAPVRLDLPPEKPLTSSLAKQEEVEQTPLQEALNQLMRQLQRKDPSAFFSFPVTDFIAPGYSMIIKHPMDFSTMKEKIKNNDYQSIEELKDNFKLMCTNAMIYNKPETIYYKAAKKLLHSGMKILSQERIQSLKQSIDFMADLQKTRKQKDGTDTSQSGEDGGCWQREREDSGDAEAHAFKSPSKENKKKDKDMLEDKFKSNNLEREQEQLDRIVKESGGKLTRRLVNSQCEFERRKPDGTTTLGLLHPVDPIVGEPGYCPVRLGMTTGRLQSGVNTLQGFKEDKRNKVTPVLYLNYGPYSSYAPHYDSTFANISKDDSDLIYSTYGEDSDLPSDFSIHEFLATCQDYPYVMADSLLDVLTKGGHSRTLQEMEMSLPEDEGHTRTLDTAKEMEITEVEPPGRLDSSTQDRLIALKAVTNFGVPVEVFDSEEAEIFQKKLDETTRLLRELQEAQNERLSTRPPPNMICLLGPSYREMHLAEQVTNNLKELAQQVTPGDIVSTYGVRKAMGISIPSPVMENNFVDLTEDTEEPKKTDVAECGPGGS", "assay": "PROTAC activity at VHL/BRD7 in human Ri-1 cells assessed as remaining BRD7 protein level at 100 nM incubated for 1 hrs by Western blot analysis relative to control", "type": "cell-based", "procedure,_shortened": "as §1"}, "[4]": {"biological_target": "T1, von Hippel-Lindau disease tumor suppressor/Bromodomain-containing protein 9 (Homo sapiens)", "assay": "PROTAC activity at VHL/BRD9 in human Ri-1 cells assessed as remaining BRD9 protein level at 10 nM incubated for 2 hrs by Western blot analysis relative to control", "type": "cell-based", "procedure,_shortened": "as §1"}, "[5]": {"assay": "Stability in CD-1 mouse liver microsomes at 0.5 uM measured upto 30 mins in the presence of NADPH", "type": "ADME, Microsome", "settings": "0.5 h"}, "[6]": {"biological_target": "T1, von Hippel-Lindau disease tumor suppressor/Bromodomain-containing protein 9 (Homo sapiens)", "assay": "PROTAC activity at VHL/BRD9 in human Ri-1 cells assessed as remaining BRD9 protein level at 100 nM incubated for 1 hrs by Western blot analysis relative to control", "type": "cell-based", "procedure,_shortened": "as §1"}, "[7]": {"biological_target": "T2, von Hippel-Lindau disease tumor suppressor/Bromodomain-containing protein 7 (Homo sapiens)", "assay": "PROTAC activity at VHL/BRD7 in human Ri-1 cells assessed as remaining BRD7 protein level at 0.1 nM incubated for 8 hrs by Western blot analysis relative to control", "type": "cell-based"}, "[8]": {"biological_target": "T2, von Hippel-Lindau disease tumor suppressor/Bromodomain-containing protein 7 (Homo sapiens)", "assay": "PROTAC activity at VHL/BRD7 in human Ri-1 cells assessed as remaining BRD7 protein level at 100 nM incubated for 2 hrs by Western blot analysis relative to control", "type": "cell-based", "procedure,_shortened": "as §1"}, "[9]": {"biological_target": "T1, von Hippel-Lindau disease tumor suppressor/Bromodomain-containing protein 9 (Homo sapiens)", "assay": "PROTAC activity at VHL/BRD9 in human Ri-1 cells assessed as BRD9 protein degradation in the presence of MG132 by Western blot analysis", "type": "cell-based", "procedure,_shortened": "as §1"}, "[10]": {"biological_target": "T1, von Hippel-Lindau disease tumor suppressor/Bromodomain-containing protein 9 (Homo sapiens)", "assay": "PROTAC activity at VHL/BRD9 in human Ri-1 cells assessed as remaining BRD9 protein level at 100 nM incubated for 8 hrs by Western blot analysis relative to control", "type": "cell-based", "procedure,_shortened": "as §1"}, "[11]": {"assay": "Stability in mouse plasma at 10 uM measured upto 180 mins by UPLC-MS/MS analysis", "type": "ADME, cell-free", "settings": "3 h"}, "[12]": {"biological_target": "T2, von Hippel-Lindau disease tumor suppressor/Bromodomain-containing protein 7 (Homo sapiens)", "assay": "PROTAC activity at VHL/BRD7 in human Ri-1 cells assessed as remaining BRD7 protein level at 10 nM incubated for 24 hrs by Western blot analysis relative to control", "type": "cell-based"}, "[13]": {"biological_target": "T2, von Hippel-Lindau disease tumor suppressor/Bromodomain-containing protein 7 (Homo sapiens)", "assay": "PROTAC activity at VHL/BRD7 in human Ri-1 cells assessed as remaining BRD7 protein level at 100 nM incubated for 8 hrs by Western blot analysis relative to control", "type": "cell-based", "procedure,_shortened": "as §1"}, "[14]": {"biological_target": "T1, von Hippel-Lindau disease tumor suppressor/Bromodomain-containing protein 9 (Homo sapiens)", "assay": "PROTAC activity at VHL/BRD9 in human Ri-1 cells assessed as maximal degradation by Western blot analysis relative to control", "type": "cell-based", "procedure,_shortened": "as §1"}, "[15]": {"biological_target": "T2, von Hippel-Lindau disease tumor suppressor/Bromodomain-containing protein 7 (Homo sapiens)", "assay": "PROTAC activity at VHL/BRD7 in human Ri-1 cells assessed as remaining BRD7 protein level at 1 uM incubated for 2 hrs by Western blot analysis relative to control", "type": "cell-based"}, "[16]": {"biological_target": "T2, von Hippel-Lindau disease tumor suppressor/Bromodomain-containing protein 7 (Homo sapiens)", "assay": "PROTAC activity at VHL/BRD7 in human Ri-1 cells assessed as remaining BRD7 protein level at 100 nM incubated for 48 hrs by Western blot analysis relative to control", "type": "cell-based", "procedure,_shortened": "as §1"}, "[17]": {"biological_target": "T3, Von Hippel-Lindau disease tumor suppressor/Elongin B/Elongin C (Homo sapiens) (UniProt P40337+Q15370+Q15369)", "T3 sequence (P40337 whole entry, looked up)": "as the sequence (P40337 whole entry, looked up) above", "T3 sequence (Q15369 whole entry, looked up)": "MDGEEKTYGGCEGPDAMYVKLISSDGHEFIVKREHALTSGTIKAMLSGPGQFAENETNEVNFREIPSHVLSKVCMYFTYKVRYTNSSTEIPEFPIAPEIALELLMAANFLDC", "T3 sequence (Q15370 whole entry, looked up)": "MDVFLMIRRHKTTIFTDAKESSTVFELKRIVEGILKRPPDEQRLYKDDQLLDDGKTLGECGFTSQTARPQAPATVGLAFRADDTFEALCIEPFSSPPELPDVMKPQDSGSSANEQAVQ", "assay": "Co-operative binding affinity to 6His-tagged human VHL/ElonginC/ElonginB expressed in Escherichia coli BL21 (DE3) cells assessed as maximal intensity in the presence of BRD9-BD as complex with compound incubated for 1 hrs by AlphaLISA proximity assay"}, "[18]": {"assay": "Stability in human plasma at 10 uM measured upto 180 mins by UPLC-MS/MS analysis", "type": "ADME, cell-free", "settings": "3 h"}, "[19]": {"biological_target": "T2, von Hippel-Lindau disease tumor suppressor/Bromodomain-containing protein 7 (Homo sapiens)", "assay": "PROTAC activity at VHL/BRD7 in human Ri-1 cells assessed as remaining BRD7 protein level at 10 nM incubated for 48 hrs by Western blot analysis relative to control", "type": "cell-based", "procedure,_shortened": "as §1"}, "[20]": {"biological_target": "T1, von Hippel-Lindau disease tumor suppressor/Bromodomain-containing protein 9 (Homo sapiens)", "assay": "PROTAC activity at VHL/BRD9 in human Ri-1 cells assessed as remaining BRD9 protein level at 10 nM incubated for 8 hrs by Western blot analysis relative to control", "type": "cell-based", "procedure,_shortened": "as §1"}, "[21]": {"biological_target": "T2, von Hippel-Lindau disease tumor suppressor/Bromodomain-containing protein 7 (Homo sapiens)", "assay": "PROTAC activity at VHL/BRD7 in human Ri-1 cells assessed as BRD7 protein degradation in the presence of MG132 by Western blot analysis", "type": "cell-based"}, "[22]": {"system": "EOL1", "assay": "Antiproliferative activity against human EOL1 cells assessed as inhibition of cell growth incubated for 7 days by CellTiterGlo assay", "type": "functional, cell-based", "settings": "EOL1, 168 h"}, "[23]": {"biological_target": "T1, von Hippel-Lindau disease tumor suppressor/Bromodomain-containing protein 9 (Homo sapiens)", "assay": "PROTAC activity at VHL/BRD9 in human Ri-1 cells assessed as BRD9 protein degradation at 100 nM pre-incubated for 30 mins with VH298 followed by compound addition and measured after 4 hrs by Western blot analysis", "type": "cell-based"}, "[24]": {"biological_target": "T2, von Hippel-Lindau disease tumor suppressor/Bromodomain-containing protein 7 (Homo sapiens)", "assay": "PROTAC activity at VHL/BRD7 in human Ri-1 cells assessed as BRD7 protein degradation at 100 nM incubated for 4 hrs by MS proteomics analysis", "type": "cell-based"}, "[25]": {"biological_target": "T2, von Hippel-Lindau disease tumor suppressor/Bromodomain-containing protein 7 (Homo sapiens)", "assay": "PROTAC activity at VHL/BRD7 in human Ri-1 cells assessed as remaining BRD7 protein level at 10000 nM incubated for 2 hrs by Western blot analysis relative to control", "type": "cell-based", "procedure,_shortened": "as §1"}, "[26]": {"biological_target": "T2, von Hippel-Lindau disease tumor suppressor/Bromodomain-containing protein 7 (Homo sapiens)", "assay": "PROTAC activity at VHL/BRD7 in human Ri-1 cells assessed as remaining BRD7 protein level at 10 nM incubated for 2 hrs by Western blot analysis relative to control", "type": "cell-based"}, "[27]": {"biological_target": "T1, von Hippel-Lindau disease tumor suppressor/Bromodomain-containing protein 9 (Homo sapiens)", "assay": "PROTAC activity at VHL/BRD9 in human Ri-1 cells assessed as remaining BRD9 protein level at 10 nM incubated for 24 hrs by Western blot analysis relative to control", "type": "cell-based", "procedure,_shortened": "as §1"}, "[28]": {"biological_target": "T1, von Hippel-Lindau disease tumor suppressor/Bromodomain-containing protein 9 (Homo sapiens)", "assay": "PROTAC activity at VHL/HiBiT-tagged BRD9 expressed in HEK293 assessed as BRD9 ubiquitination at 1 uM measured upto 60 mins by NanoBRET assay", "type": "cell-based"}, "[29]": {"biological_target": "T3, Von Hippel-Lindau disease tumor suppressor/Elongin B/Elongin C (Homo sapiens)", "assay": "Negative co-operative binding affinity to 6His-tagged human VHL/ElonginC/ElonginB expressed in Escherichia coli BL21 (DE3) cells assessed as total gibb's free energy change in the presence of BRD9-BD as complex with compound by ITC analysis"}, "[30]": {"biological_target": "T1, von Hippel-Lindau disease tumor suppressor/Bromodomain-containing protein 9 (Homo sapiens)", "assay": "PROTAC activity at VHL/BRD9 in human Ri-1 cells assessed as remaining BRD9 protein level at 10000 nM incubated for 2 hrs by Western blot analysis relative to control", "type": "cell-based", "procedure,_shortened": "as §1"}},
  "note": "pIC50: −log10 of the molar value. Activity calls are given as the source filed them. No cut-off for these calls is given here.",
  "data": [
    {"compound": "COc1cc(-c2cn(C)c(=O)c3cnccc23)cc(OC)c1CN1CCN(CCCCCOc2cc(-c3scnc3C)ccc2CNC(=O)[C@@H]2C[C@@H](O)CN2C(=O)[C@@H](NC(=O)C2(F)CC2)C(C)(C)C)CC1", "values": [
      {"measurement": "Stability", "setting": "[1]", "value": "Stable"},
      {"measurement": "Activity", "setting": "[2]", "value": 48, "unit": "%"},
      {"measurement": "Activity", "setting": "[3]", "value": 31, "unit": "%"},
      {"measurement": "Activity", "setting": "[4]", "value": 35, "unit": "%"},
      {"measurement": "Stability", "setting": "[5]", "value": "Stable"},
      {"measurement": "Activity", "setting": "[6]", "value": 34, "unit": "%"},
      {"measurement": "Activity", "setting": "[7]", "value": 109, "unit": "%"},
      {"measurement": "Activity", "setting": "[8]", "value": 8, "unit": "%"},
      {"measurement": "Activity", "setting": "[9]", "value": "inactive"},
      {"measurement": "Activity", "setting": "[10]", "value": 2, "unit": "%"},
      {"measurement": "Stability", "setting": "[11]", "value": "Stable"},
      {"measurement": "Activity", "setting": "[12]", "value": 38, "unit": "%"},
      {"measurement": "Activity", "setting": "[13]", "value": 5, "unit": "%"},
      {"measurement": "Emax", "setting": "[14]", "value": "> 90", "unit": "%"},
      {"measurement": "Activity", "setting": "[15]", "value": 10, "unit": "%"},
      {"measurement": "Activity", "setting": "[16]", "value": 3, "unit": "%"},
      {"measurement": "Activity", "setting": "[17]", "value": "1.47 10^6No_unit"},
      {"measurement": "Stability", "setting": "[18]", "value": "Stable"},
      {"measurement": "Activity", "setting": "[19]", "value": 12, "unit": "%"},
      {"measurement": "Activity", "setting": "[20]", "value": 14, "unit": "%"},
      {"measurement": "Activity", "setting": "[21]", "value": "inactive"},
      {"measurement": "pIC50", "setting": "[22]", "value": 8.47},
      {"measurement": "Activity", "setting": "[23]", "value": "inactive"},
      {"measurement": "Activity", "setting": "[24]", "value": "Active"},
      {"measurement": "Activity", "setting": "[25]", "value": 75, "unit": "%"},
      {"measurement": "Activity", "setting": "[26]", "value": 52, "unit": "%"},
      {"measurement": "Activity", "setting": "[27]", "value": 17, "unit": "%"},
      {"measurement": "Activity", "setting": "[28]", "value": "Active"},
      {"measurement": "deltaG", "setting": "[29]", "value": -21.7, "unit": "kcal/mol"},
      {"measurement": "Activity", "setting": "[30]", "value": 89, "unit": "%"}
    ]}
  ]
}
